Data published in ChEMBL document CHEMBL4680189, “Immunosuppressive properties of amino acid and peptide derivatives of mycophenolic acid” (Eur J Med Chem, 2020).
Activity calls are given as the source filed them. No cut-off for these calls is given here. Where a SMILES comes first, the peptide text is derived from it. [ ]: non-standard residue; d: D form. The star is where a group is joined. Mycophenolyl = COc1c(C)c2c(c(O)c1C/C=C(\C)CCC(=O)*)C(=O)OC2; Arg(NO2) = N=C(NCCC[C@H](N)C(=O)O)N[N+](=O)[O-]; βAla = NCCC(=O)O

Experiments:
Jurkat [1] = assay: Immunosuppression-mediated cytotoxicity against human Jurkat T cells assessed as reduction in cell viability incubated for 48 hrs by MTT assay; assay type: cell-based
Outline: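 Jurkat cells in RPMI-1640 with 10% FBS and P/S, 50×10^3 cells/well, exposed in triplicate to serial dilutions from 1 mg/mL (DMSO/medium) for 48 h at 37 °C, 5% CO2. MTT (5 mg/ml) then added for 3 h. Formazan dissolved in 0.4 N HCl–isopropanol, absorbance read at 570 nm. IC50 from curve fitting; viability at 1 mg/mL used where IC50 could not be reached.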

[2] = Immunosuppression-mediated cytotoxicity against anti-CD3/anti-CD28-stimulated human PBMC cells assessed as reduction in cell viability incubated for 72 hrs by MTT assay; assay type: cell-based
Outline: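 PBMC from buffy coats of healthy donors, isolated on a Ficoll gradient with erythrocyte lysis. Plated at 50×10^3 cells/well with anti-CD3/anti-CD28, serial compound dilutions, in triplicate. Incubated 72 h, 37 °C, 5% CO2. MTT added for 3 h, formazan dissolved in acidified isopropanol (0.4 N HCl), A570 read. Three donors averaged; IC50 from curve fit.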

Jurkat [3] = assay: Immunosuppression-mediated antiproliferative activity against human Jurkat T cells assessed as inhibition of cell growth incubated for 48 hrs by VPD450 staining based flow cytometry; assay type: functional
Outline: (§1)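 Cells stained with VPD450 (2 μL of 1 mM dye per 10-30×10^6 cells in 1 mL PBS, 15 min, 37 °C), washed. PBMC: 50×10^3 cells/well with anti-CD3/anti-CD28, serial compound dilutions, 72 h. Jurkat: 50×10^3 cells/well, 48 h. 37 °C, 5% CO2, triplicate. Dye dilution by flow cytometry; EC50 from curve fit.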

[4] = Immunosuppression-mediated antiproliferative activity against anti-CD3/anti-CD28-stimulated human PBMC cells assessed as inhibition of cell growth incubated for 72 hrs by VPD450 staining based flow cytometry; assay type: functional; outline: as §1
[5] = Selectivity index, ratio of IC50 for cytotoxicity against human Jurkat T cells by MTT assay to EC50 for antiproliferative activity against human Jurkat T cells by VPD450 staining based flow cytometry
Outline: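 Jurkat IC50 from the 48 h MTT assay (50×10^3 cells/well, triplicate) divided by Jurkat EC50. […] Cells treated 48 h with serial dilutions, then dye dilution read by flow cytometry and fitted.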

[6] = Selectivity index, ratio of IC50 for cytotoxicity against human PBMC by MTT assay to EC50 for antiproliferative activity against human PBMC by VPD450 staining based flow cytometry
Outline: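 Ratio of the MTT cytotoxicity IC50 (72 h, stimulated PBMC) to the VPD450 antiproliferative EC50 (72 h, stimulated PBMC), both from fitted concentration-response curves.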

PBMC = assay: Immunosuppression-mediated antiproliferative activity against anti-CD3/anti-CD28-stimulated human PBMC cells assessed as inhibition of cell growth incubated for 72 hrs in presence of GMP by VPD450 staining based flow cytometry; assay type: functional
Outline: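 VPD450-stained PBMC, 50×10^3 cells/well, anti-CD3/anti-CD28 stimulation, serial compound dilutions plus GMP at 50 μM in the well. Incubated 72 h at 37 °C, 5% CO2, in triplicate. Proliferation read by flow cytometry as dye dilution and expressed relative to controls.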

Jurkat [7] = assay: Immunosuppression-mediated cytotoxicity against human Jurkat T cells assessed as reduction in cell viability at 1 mg/ml incubated for 48 hrs by MTT assay relative to control; assay type: cell-based
Outline: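 Jurkat cells (RPMI-1640, 10% FBS) plated at 50×10^3 cells/well and exposed to 1 mg/mL compound (1 mg in 20 μL DMSO, made up to 1 mL with medium). 48 h at 37 °C, 5% CO2, in triplicate. MTT (5 mg/mL stock) for 3 h, acidified isopropanol, A570. Viability calculated at that concentration.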

Jurkat [8] = assay: Immunosuppression-mediated antiproliferative activity against human Jurkat T cells assessed as inhibition of cell growth at 1 mg/ml incubated for 48 hrs by VPD450 staining based flow cytometry relative to control; assay type: functional; set-up: scale not given: the % may be the effect or the level left
Outline: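 Jurkat cells stained with VPD450 (2 μL of 1 mM dye per 10-30×10^6 cells, 15 min, 37 °C) and plated at 50×10^3 cells/well. Compound added at the top concentration, 1 mg/mL (1 mg dissolved in 20 μL DMSO, made up to 1 mL with medium). 48 h at 37 °C, 5% CO2, in triplicate. Read by flow cytometry; […].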

| SMILES | EC50 (Jurkat [3]) [µM] | IC50 (Jurkat [1]) [µM] | IC50 [2] [µM] | EC50 [4] [µM] | Ratio IC50/EC50 [5] | Ratio IC50/EC50 [6] | Activity (PBMC) | Activity (Jurkat [7]) [%] | Activity (Jurkat [8]) [%] |
| --- | --- | --- | --- | --- | --- | --- | --- | --- | --- |
| CC[C@H](C)[C@H](N)C(=O)NCCCC[C@H](NC(=O)[C@@H](NC(=O)CC/C(C)=C/Cc1c(O)c2c(c(C)c1OC)COC2=O)[C@@H](C)O)C(=O)N1CCC[C@H]1C(=O)N[C@@H](CCCNC(=N)N[N+](=O)[O-])C(=O)OC (Mycophenolyl-TK(Ile)P[Arg(NO2)]-OMe) | 924 | 809 | 461 | 357 | 0.9 | 1.3 |  |  |  |
| COC(=O)[C@H](CCCNC(=N)N[N+](=O)[O-])NC(=O)[C@@H]1CCCN1C(=O)[C@H](CCCCNC(=O)[C@@H](N)CC(C)C)NC(=O)[C@@H](NC(=O)CC/C(C)=C/Cc1c(O)c2c(c(C)c1OC)COC2=O)[C@@H](C)O (Mycophenolyl-TK(Leu)P[Arg(NO2)]-OMe) | 801 |  | 687 | 551 |  | 1.2 |  | 67.04 |  |
| COC(=O)[C@@H](NC(=O)[C@H](CCCCNC(=O)CCN)NC(=O)[C@@H]1CCCN1C(=O)[C@H](CCCNC(=N)N[N+](=O)[O-])NC(=O)CC/C(C)=C/Cc1c(O)c2c(c(C)c1OC)COC2=O)[C@@H](C)O (Mycophenolyl-[Arg(NO2)]PK(βAla)T-OMe) |  | 786 | 588 | 154 |  | 3.8 |  |  | 75.89 |
| COC(=O)[C@@H](NC(=O)[C@H](CCCCNC(=O)CN)NC(=O)[C@@H]1CCCN1C(=O)[C@H](CCCNC(=N)N[N+](=O)[O-])NC(=O)CC/C(C)=C/Cc1c(O)c2c(c(C)c1OC)COC2=O)[C@@H](C)O (Mycophenolyl-[Arg(NO2)]PK(Gly)T-OMe) |  | 1100 | 865 | 566 |  | 1.5 |  |  | 56.72 |
| CC[C@H](C)[C@H](N)C(=O)NCCCC[C@H](NC(=O)[C@@H]1CCCN1C(=O)[C@H](CCCNC(=N)N[N+](=O)[O-])NC(=O)CC/C(C)=C/Cc1c(O)c2c(c(C)c1OC)COC2=O)C(=O)N[C@H](C(=O)OC)[C@@H](C)O (Mycophenolyl-[Arg(NO2)]PK(Ile)T-OMe) |  |  | 533 | 152 |  | 3.5 |  | 52.48 | 52.77 |

The next lines start with results.

| EC50 (Jurkat [3]) [µM] | SMILES | IC50 (Jurkat [1]) [µM] | IC50 [2] [µM] | EC50 [4] [µM] | Ratio IC50/EC50 [5] | Ratio IC50/EC50 [6] | Activity (PBMC) | Activity (Jurkat [7]) [%] | Activity (Jurkat [8]) [%] |
| --- | --- | --- | --- | --- | --- | --- | --- | --- | --- |
| 396 | COc1c(C)c2c(c(O)c1C/C=C(\C)CCC(=O)N[C@@H](CC(=O)O)C(=O)O)C(=O)OC2 | 540 | 50 | 211 | 1.4 | 0.2 | inactive |  |  |
| 0.3 | COc1c(C)c2c(c(O)c1C/C=C(\C)CCC(=O)O)C(=O)OC2 [MYCOPHENOLIC ACID] | 60.6 | 0.14 | 0.0301 | 228 | 4.6 |  |  |  |
| 16.7 | COC(=O)C[C@H](NC(=O)CC/C(C)=C/Cc1c(O)c2c(c(C)c1OC)COC2=O)C(=O)OC | 20 | 18 | 8 | 1.2 | 2.2 | inactive |  |  |
| 83 | COc1c(C)c2c(c(O)c1C/C=C(\C)CCC(=O)N[C@H](C(=O)O)[C@@H](C)O)C(=O)OC2 | 43 | 82 | 119 | 0.5 | 0.7 | inactive |  |  |
| 65 | COC(=O)C(NC(=O)CC/C(C)=C/Cc1c(O)c2c(c(C)c1OC)COC2=O)C(=O)OC | 101 | 3.5 | 11 | 1.6 | 0.3 | inactive |  |  |
